Results: ChEMBL document CHEMBL4842320, “Cryptic Biosynthesis of the Berkeleypenostatins from Coculture of Extremophilic Penicillium sp” (J Nat Prod, 2021)
≈ marks a conversion by molar mass, not a printed value. Calls of active or inactive are those of the source. The rule behind the calls is not given here.

Experiments:
[1] = tested on: Panel NCI-60 (60 carcinoma cell lines); assay: Anticancer activity against human Panel NCI-60 (60 carcinoma cell lines) assessed as total growth inhibition at 1 to 10 uM measured after 48 hrs by SRB assay; format: functional, cell-based; conditions: dose 1-10 µM
Procedure, shortened: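 NCI Developmental Therapeutics Program 60-human-tumour-cell-line five-dose screen, with total growth inhibition (TGI) as the end-point.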

[2] = tested on: HPAF-II; assay: Cytotoxicity against human HPAF-II cells assessed as reduction in cell viability at upto 50 uM by MTT assay; format: functional, cell-based; conditions: dose microM <=50
Procedure, shortened: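 Vybrant MTT proliferation assay on HPAF-II cells harvested with 0.25% trypsin/0.53 mM EDTA, with viability checked after harvest. Compounds were tested up to 50 μM.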

[3] = tested on: HPAF-II; assay: Antiinvasive activity against human HPAF-II cells assessed as reduction in cell invasion at 1.25 uM measured upto 24 hrs by CMFDA dye staining based fluorescence assay; format: functional; conditions: time hrs <=24
Procedure, shortened: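 Matrigel-coated invasion inserts with 8 μm pores. HPAF-II cells were harvested, resuspended in serum-free DMEM and labelled with CellTracker CMFDA. Compound was diluted in serum-free DMEM to a final 1.25 μM. Run in triplicate, with untreated cells as control and NNGH as positive control.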

[4] = tested on: HPAF-II; assay: Inhibition of cell migration in human HPAF-II cells at 1.25 uM measured upto 24 hrs by CMFDA dye staining based fluorescence assay; format: functional; conditions: time hrs <=24
Procedure, shortened: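 Fluoroblok 96-well insert migration kinetics. HPAF-II cells were harvested at ~80% confluency, resuspended at 5 ×10^5 cells/mL in serum-free DMEM and stained with CellTracker CMFDA. Compound was present at a final 1.25 μM over 24 h. Run in triplicate, with untreated cells as control and NNGH as positive control.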

[5] = tested on: Staphylococcus aureus; assay: Antibacterial activity against wild-type Staphylococcus aureus assessed as minimum inhibitory concentration by alamar blue dye based broth microdilution method; format: functional
[6] = tested on: Staphylococcus aureus; assay: Antibacterial activity against multidrug resistant strains of Staphylococcus aureus assessed as minimum inhibitory concentration by alamar blue dye based broth microdilution method; format: functional
[7] = tested on: Bacillus anthracis; assay: Antibacterial activity against Bacillus anthracis assessed as minimum inhibitory concentration by alamar blue dye based broth microdilution method; format: functional
[8] = biological target: Stromelysin-1 (Homo sapiens, UniProt P08254); assay: Inhibition of MMP-3 (unknown origin)
Sequence of Stromelysin-1 (P08254 whole entry): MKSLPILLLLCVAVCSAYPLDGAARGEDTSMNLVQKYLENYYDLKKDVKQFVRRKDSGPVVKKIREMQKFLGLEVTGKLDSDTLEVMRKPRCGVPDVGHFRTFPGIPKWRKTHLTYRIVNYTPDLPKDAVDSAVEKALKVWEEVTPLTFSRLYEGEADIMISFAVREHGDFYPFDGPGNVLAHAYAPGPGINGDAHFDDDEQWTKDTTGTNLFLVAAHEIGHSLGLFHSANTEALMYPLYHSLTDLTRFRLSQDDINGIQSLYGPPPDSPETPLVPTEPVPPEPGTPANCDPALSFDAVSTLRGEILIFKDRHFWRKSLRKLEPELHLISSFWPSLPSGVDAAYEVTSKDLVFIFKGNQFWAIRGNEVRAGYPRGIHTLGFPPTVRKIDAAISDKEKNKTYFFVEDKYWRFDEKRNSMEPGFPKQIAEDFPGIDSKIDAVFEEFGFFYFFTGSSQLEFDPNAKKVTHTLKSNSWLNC
Procedure, shortened: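 MMP-3 inhibition measured with a commercial MMP-3 drug discovery kit.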

In the case of `CCCCCCC/C=C/[C@@H]1O[C@]23C(=O)C[C@@]4(C[C@H](O[C@@H]5O[C@H](CO)[C@@H](O)[C@H](O)[C@H]5O)C[C@H]4[C@@H]2C=C1C)OC3=O`, the Activity [1] is reported as “inactive”, the Activity [2] is reported as “inactive” and the Activity [3] is reported as “inactive”. For the same compound, the inhibition at 1.25 µM [4] was 30%.

In the case of `CCCCCCC/C=C/[C@@H]1O[C@@]2(O)C(=O)C=C3C[C@@H](O[C@@H]4O[C@H](CO)[C@@H](O)[C@H](O)[C@H]4O)C[C@H]3[C@@H]2C=C1C`, the MIC [5] is reported as 17 µg/mL (≈ 32.5 µM), the MIC [6] is reported as 17 µg/mL (≈ 32.5 µM) and the MIC [7] is reported as 17 µg/mL (≈ 32.5 µM).

In the case of `CCCCCCC/C=C/[C@@H]1O[C@@]2(O)C(=O)C=C3C[C@H](O[C@@H]4O[C@H](CO)[C@@H](O)[C@H](O)[C@H]4O)C[C@H]3[C@@H]2C=C1C`, the MIC [5] is reported as 4 µg/mL (≈ 7.65 µM), the MIC [6] is reported as 4 µg/mL (≈ 7.65 µM) and the MIC [7] is reported as 4 µg/mL (≈ 7.65 µM). The IC50 [8] was 50 µM, the Activity [1] was “Active” and the Activity [2] was “inactive”. For the same compound, the Activity [3] was “inactive” and the inhibition at 1.25 µM [4] was 30%.

Work on `O=C(O)c1cn(C2CC2)c2cc(N3CCNCC3)c(F)cc2c1=O` [CIPROFLOXACIN] yielded an MIC [7] of 0.064 µg/mL (≈ 0.193 µM).
